Entries after “also recorded” stand apart in the source; their conditions may differ. Where two headings read alike, the source gives them in different places.
Key:
Recombinant CEEH1 [1] = conditions: natural substrates, ref Harris et al. (2008); cited from earlier work
Recombinant SPEH1 [2] = molecular target: T1, Recombinant SPEH1 (Strongylocentrotus purpuratus, UniProt B2MWN2); assay: Hydrolysis of EETs and EpOMEs analyzed by LC-MS/MS, recombinant SPEH1; type: biochemical; conditions: natural substrates, adjusted for estimated purity
Recombinant CEEH1 [3] = conditions: read-out: Recombinant CEEH1 IC50; PHOME as substrate; ref Harris et al. (2008); cited from earlier work
Recombinant SPEH1 [4] = molecular target: T1, Recombinant SPEH1; assay: Fluorescent IC50 assay with PHOME as substrate, recombinant SPEH1; type: biochemical
SPEH1 = assay: Phosphatase assay with AttoPhos, SPEH1; type: biochemical, Strongylocentrotus purpuratus; conditions: AttoPhos as substrate
SPEH2 [5] = assay: Phosphatase assay with AttoPhos, SPEH2; type: biochemical, Strongylocentrotus purpuratus; conditions: AttoPhos as substrate
Recombinant SPEH1 [6] = molecular target: T1, Recombinant SPEH1; assay: Inhibition of recombinant SPEH1, [3H] t-DPPO as substrate; type: biochemical; conditions: read-out: Recombinant SPEH1 IC50
Recombinant SPEH1 [7] = molecular target: T1, Recombinant SPEH1; type: biochemical
Recombinant CEEH1 [8] = conditions: ref Harris et al. (2008), cited from earlier work
Recombinant human sEH = conditions: ref Morisseau et al. (2000), cited from earlier work
SPEH2 [9] = assay: Radiometric epoxide hydrolase assay with t-DPPO, recombinant SPEH2; type: biochemical, Strongylocentrotus purpuratus; conditions: t-DPPO as substrate
In short: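 Recombinant enzyme with a C-terminal six-histidine tag, expressed in baculovirus-infected Trichoplusia ni High Five cells (0.1 MOI, 72 h at 28°C). […] The radiometric assay used tritium-labelled t-DPPO as substrate, with enzyme at 0.3 µg/mL, and was terminated at 10 min.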

[10] = t-DPPO as substrate, recombinant SPEH1
[11] = t-DPPO as substrate, recombinant CEEH1
[12] = t-DPPO as substrate, recombinant human sEH

For `CCCCC/C=C\C/C=C\CC1OC1C/C=C\CCCC(=O)O` (stereo not drawn) [8,9-EET], the Specific activity (Recombinant CEEH1 [1]) is listed as 45.2 ± 1.00 nmol/min/mg and the Specific activity (Recombinant SPEH1 [2]) is listed as 33 ± 7.2 nmol/min/mg.

In the case of `CCCCCC=CCC1OC1CCCCCCCC(=O)O` (stereo not drawn) [9,10-EpOME, 9,10-epoxy-12-octadecenoate], the Specific activity (Recombinant CEEH1 [1]) is given as 137 ± 1.77 nmol/min/mg and the Specific activity (Recombinant SPEH1 [2]) is given as 4800 ± 210 nmol/min/mg.

In the case of `CCCCC/C=C\C[C@H]1O[C@H]1C/C=C\C/C=C\CCCC(=O)O` [11,12-EET], the Specific activity (Recombinant CEEH1 [1]) is given as 205 ± 15.3 nmol/min/mg and the Specific activity (Recombinant SPEH1 [2]) is given as 490 ± 140 nmol/min/mg.

For `CCCCCC1OC1C/C=C\C/C=C\C/C=C\CCCC(=O)O` (stereo not drawn) [14,15-EET], the Specific activity (Recombinant CEEH1 [1]) is given as 615 ± 10.8 nmol/min/mg and the Specific activity (Recombinant SPEH1 [2]) is given as 330 ± 64 nmol/min/mg.

In the case of `O=C(NC1CCCCC1)NC12CC3CC(CC(C3)C1)C2` [ACU, N-adamantyl-N′-cyclohexylurea], the IC50 (Recombinant CEEH1 [3]) is listed as 2.5 ± 0.12 µM.

In the case of `O=C(O)CCCCCCCCCCCNC(=O)NC12CC3CC(CC(C3)C1)C2` [AUDA, 12-(3-adamantane-1-yl-ureido)-dodecanoic acid], the IC50 (Recombinant CEEH1 [3]) is listed as 0.027 ± 0.00029 µM and the IC50 (Recombinant SPEH1 [4]) is listed as 0.16 ± 0.013 µM.

For `O=P(O)(O)Oc1ccc2nc(-c3nc4ccccc4s3)sc2c1` [AttoPhos], the “Phosphatase activity of SPEH1 with AttoPhos” value (SPEH1) was “did not display phosphatase activity” and the “Phosphatase activity of SPEH2 with AttoPhos” value (SPEH2 [5]) was “did not display phosphatase activity”.

In the case of `CCCCCCCCCCCCNC(=O)NC1CCCCC1` [CDU, N-cyclohexyl-N′-dodecylurea], the IC50 (Recombinant CEEH1 [3]) is given as 0.16 ± 0.023 µM.

In the case of `CCNC(=O)NC1CCCCC1` [CEU, N-cyclohexyl-N′-ethylurea], the IC50 (Recombinant CEEH1 [3]) is given as greater than 50 µM and the IC50 (Recombinant SPEH1 [6]) is given as greater than 50 µM.

For `O=C(NC1CCCCC1)NC1CCCCC1` [DCU, N,N′-dicyclohexylurea], the IC50 (Recombinant CEEH1 [3]) is listed as 41 µM.

`c1ccc(CC2OC2c2ccccc2)cc1` (stereo not drawn) [t-DPPO] showed a Km (Recombinant SPEH1 [7]; [10]) of 35 ± 1.2 µM, a kcat (Recombinant SPEH1 [7]; [10]) of 44 ± 0.71 s⁻¹ and a Specific activity (Recombinant SPEH1 [7]; t-DPPO as substrate, recombinant SPEH1, adjusted for estimated purity) of 3100 ± 270 nmol/min/mg. For the same compound, the kcat/Km ratio (Recombinant SPEH1 [7]; t-DPPO, SPEH1, unit not given) was 1.3, the Km (Recombinant CEEH1 [8]; [11]) was 160 ± 21 µM and the Specific activity (Recombinant CEEH1 [8]; [11]) was 3000 ± 230 nmol/min/mg. For the same compound, the kcat (Recombinant CEEH1 [8]; [11]) was 12 ± 0.5 s⁻¹, the kcat/Km ratio (Recombinant CEEH1 [8]; t-DPPO, nematode enzyme, unit not given) was 0.07 and the Km (Recombinant human sEH; [12]) was 6.2 ± 0.6 µM. For the same compound, the Specific activity (Recombinant human sEH; [12]) was 4500 ± 200 nmol/min/mg, the kcat (Recombinant human sEH; [12]) was 4.3 ± 0.3 s⁻¹ and the kcat/Km ratio (Recombinant human sEH; t-DPPO, human enzyme, unit not given) was 0.7. For the same compound, the “EH activity of SPEH2 with t-DPPO” value (SPEH2 [9]) was “not active; also recorded: did not display activity”.

— PMC2858585 (DNA and cell biology, 2008)
